Source: PubChem BioAssay (Johns Hopkins Ion Channel Center)
TRPC6 inh: mouse TRPC6 channel inhibitors, primary screen, cell-based, HEK293, membrane potential dye | Short transient receptor potential channel 6 (Mus musculus), Q61143 | ACh-evoked depolarization; hits give low values | B-score at 10 µM | 310,000 compounds, 1.1% hits | AID 2553, 2010;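 active = B-score under library mean minus 3 SD, initial fluorescence not abnormally high, positive integrated signal ratio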;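 note: B-score derived from integrated fluorescence ratio over the kinetic read; more negative B-score means stronger inhibition of depolarization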
TRPC4 block: inhibitors of mouse TRPC4 channel, primary screen, Fluo4 calcium, HEK293 TRPC4beta/mu-opioid cells; DAMGO-evoked Fluo4 calcium flux; hits give low values; AID 2247, 2010; B-score at 10 µM; Short transient receptor potential channel 4 (Mus musculus), Q9QUQ5; 300,000 compounds, 0.39% hits;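 active = B-score over 3 SD under the library average, no early fluorescence shift, positive overall ratio signal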
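Material: HEK293 cells with stable TRPC4beta plus mu-opioid receptor expression; probe or stimulus: DAMGO in two steps, submaximal then maximal; technique: Fluo4 calcium fluorescence by kinetic imaging, 5 s 1 Hz baseline; measure: integrated fluorescence ratio relative to baseline, converted to per-well B score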
TRPC4 PAM: positive allosteric modulators of TRPC4, primary screen, cell-based, mouse TRPC4beta, HEK293 mu-opioid, Fluo-4 calcium | Short transient receptor potential channel 4 (Mus musculus), Q9QUQ5 | DAMGO EC20, Fluo-4 Ca2+ flux; hits give high values | B-score at 10 µM | 310,000 compounds, 0.42% hits | AID 2227, 2009;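 active = B-score of calcium response area above 5 SD of library B-scores, with initial fluorescence ratio within 5 SD of library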;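 note: B-score of integrated fluorescence ratio over time as area under calcium response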
TRPC4 agonist: activators of mouse TRPC4 channel, primary screen, Fluo4 calcium, HEK293 TRPC4beta/mu-opioid cells; Fluo4 calcium fluorescence; hits give high values; 310,000 compounds, 0.49% hits; AID 2237, 2010; B-score at 10 µM; Short transient receptor potential channel 4 (Mus musculus), Q9QUQ5;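 active = B-score above 5 SD of library B-scores, and initial fluorescence ratio not above library mean plus 5 SD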;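 note: positive B-score marks a calcium rise read as TRPC4 activation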
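Material: TRPC4beta and mu-opioid receptor HEK293 stable cells | Incubation: 45 min room-temperature Fluo4 loading, 110 s read | Detection: Kinetic Fluo4 calcium fluorescence | Measure: Integrated baseline-normalised fluorescence ratio, converted to per-well B score | Benchmarks: Low control buffer alone, high control maximal DAMGO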
TRPC6 act: mouse TRPC6 channel activators, primary screen, cell-based, HEK293, membrane potential dye | 310,000 compounds, 0.13% hits | B-score at 10 µM | HEK293-TRPC6 membrane potential dye fluorescence; hits give high values | Short transient receptor potential channel 6 (Mus musculus), Q61143;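 active = B-score of the integrated fluorescence ratio above library mean plus 3 SD, and starting fluorescence ratio within library mean plus 5 SD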;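 note: higher score means more depolarization so channel activation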
* hit, by the source's call; i = inactive. Rows were chosen to be rich in hits. Some 2.3% of all compounds tested hit in one or more screens of this group.

SMILES	TRPC6 inh	TRPC4 block	TRPC4 PAM	TRPC4 agonist	TRPC6 act
CCOC(=O)[C@@H]1CCNC[C@@H]1c1ccccc1	i	i	i	190*	i
Cc1ccc(SCCCCN2CCOCC2)cc1	i	i	i	i	i
COc1ccc(NC(C#N)c2ccccc2OCc2ccccc2)cc1 (stereo unspecified)	i	i	10*	i	i
O=C(NNC(=S)NC(=O)c1ccccc1)c1ccc([N+](=O)[O-])cc1	i	i	i	56*	i
Cc1ccc(CNC(=O)CSc2nc(C)cc(C)c2C#N)cc1	i	i	i	i	i
CCOc1ccccc1N(CC)C(=O)c1nn(C)c2c1CSc1ccccc1-2	i	-6*	i	i	i
COc1cccc(-c2nn(C)c3sc(C(=O)NCc4ccco4)cc23)c1	i	i	i	i	i
OCC1(CCCc2ccccc2)CCN(Cc2cnc(N3CCOCC3)s2)CC1	i	i	i	46*	i
O=C(c1ccc(CN2CCOCC2)cc1)N1CCN(c2ccccc2)CC1	i	-6*	i	i	i
CNCCCOc1ccc(C)cc1Br	i	i	14*	i	i
O=C(Nc1ccc([N+](=O)[O-])cn1)C1CCCCC1	i	i	22*	i	i
COc1ccccc1N1CCN(C(c2ccccn2)c2nnnn2C2CCCCC2)CC1 (stereo unspecified)	i	i	i	74*	i
CCN1CCN(CCC(=O)Nc2ccccc2OC)CC1	i	i	19*	i	i
COc1ccc(CNCCc2ccc([N+](=O)[O-])cc2)c(OC)c1OC	i	i	i	81*	i
CN(C)C(CNC(=O)c1ccc(C(F)(F)F)cc1)c1ccco1 (stereo unspecified)	i	-7*	i	86*	i
CCCCSc1nc2sc3c(c2c(=O)n1-c1ccccc1)CCN(C)C3	i	i	i	i	i
C/C(CC(=O)Nc1cc(Cl)ccc1C)=N\NC(N)=O	i	i	i	i	i
COc1ccc(Cl)cc1NC(=O)CNC(c1ccccc1)c1ccccc1	i	i	i	i	i
COc1cc(NC(=O)CSc2ncnc3sc4c(c23)CCC(C)C4)c(C(=O)O)cc1OC (stereo unspecified)	i	-6*	i	i	i
Cc1ccc(OCc2cc(C(=O)N(C)CCc3nc4ccccc4[nH]3)no2)cc1C	i	-6*	i	i	i
O=C(Cn1nc(-c2ccccc2)ccc1=O)NCCN1CCN(Cc2ccccc2)CC1	i	i	19*	i	i
CC1(c2ccccc2)O[C@@H]2C[C@H]3[C@@H]4CCC5=CC(=O)C=C[C@]5(C)[C@@]4(F)[C@@H](O)C[C@]3(C)[C@]2(C(=O)CO)O1 (stereo partly specified)	i	i	12*	i	i
CN(C)CCCN(C(=O)c1nc2ccccc2s1)c1nc2ccc(F)cc2s1	i	i	i	i	i
CCOc1ccc(Nc2c3c(nc4ncnn24)CC(C)CC3)cc1 (stereo unspecified)	i	i	i	i	i
CCOC(=O)c1c(NC(=O)CSc2ncn[nH]2)sc(C(C)=O)c1C	i	i	i	i	i
SMILES	TRPC6 inh	TRPC4 block	TRPC4 PAM	TRPC4 agonist	TRPC6 act
Cc1cc(N2CCC(C)CC2)nc(NCc2ccccc2)n1	i	-6*	16*	i	i
Cn1cccc1CNC1CCCCC1	i	i	i	i	i
COC(=O)C1=C(C)N=c2s/c(=C3\C(=O)Nc4ccccc43)c(=O)n2C1c1ccccc1 (stereo unspecified)	-5.9*	i	i	i	i
O=C(CCCN1C(=O)c2cccc3cccc(c23)C1=O)N1CCN(c2ccc(F)cc2)CC1	i	i	i	i	i
CN(C)CCN1C(=O)C2C(C(=O)Nc3cc(Cl)cc(Cl)c3)C3C=CC2(O3)C1C(=O)NC1CCCCC1 (stereo unspecified)	i	-7*	i	i	i
COc1ccc2c(C)cc(N3CCN(Cc4ccccc4)CC3)nc2c1	i	i	i	i	i
Cc1cc(C)cc(N(CC(=O)Nc2ccc(C)cc2Cl)S(=O)(=O)c2c(C)[nH]c(=O)[nH]c2=O)c1	i	i	22*	i	i
